Measurements published in publication PMC6301076 (Bioorganic & medicinal chemistry letters, 2018).
Values joined by “and” are separate entries in the source; they are usually repeats but may differ in a detail not shown here. Equal values may be shown once. Read-outs that look alike come from different tables or passages of the source. Marks after values point to notes of the source that are not given here.

What was measured:
S. mansoni [1] = conditions: cited from earlier work; for single oral dose ED50: S. mansoni mouse model
[2] = tested on: cultured adult S. mansoni; conditions: cited from earlier work
schistosomula (NTS) = conditions: 10 μM concentration; cited from earlier work
[3] = after 100 mg/kg oral dose of Ro 13-3978 to mice; cited from earlier work
[4] = Aqueous solubility by nephelometry; assay type: physicochemical; conditions: concentration range; for Sol2.0: 0.01 M HCl (approx. pH 2.0); for Sol6.5: pH 6.5 phosphate buffer
[5] = Plasma exposure after oral administration to mice; assay type: in vivo; conditions: 100 mg/kg, plasma concentration versus time profile
S. mansoni [6] = test: In vivo antischistosomal activity in S. mansoni-infected mice; conditions: 1 × 100 mg/kg po
[7] = In vitro intrinsic clearance in mouse liver microsomes; assay type: in vitro ADME; conditions: absence of co-factor
In short: (§1)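 Test compound incubated with human or mouse liver microsomes. Control incubations without NADPH detect cofactor-independent degradation, such as by non-specific microsomal esterases. Read-out is intrinsic clearance, also expressed as in vitro half-life.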

[8] = In vitro intrinsic clearance in human liver microsomes; assay type: in vitro ADME; conditions: absence of co-factor
In short: as §1

Sol2.0 [4] | Sol6.5 [4] | SMILES | further results
 |  | CC1(C)NC(=O)N(c2ccc(F)c(C(F)(F)F)c2)C1=O [Ro 13-3978, reference compound] | single oral dose ED50 (S. mansoni [1]): 15 mg/kg; effect on cultured adult S. mansoni [2]: little effect
25 to 50 µg/mL |  | CC(C)(NC(=O)Nc1ccc(F)c(C(F)(F)F)c1)C(=O)O [compound 2] | activity against schistosomula (NTS) (schistosomula (NTS)): no activity; exposure relative to that of Ro 13-3978, based on AUC0-24h [3]: < 1%; S. mansoni WBR (S. mansoni [1]; 1 × 100 mg/kg po, S. mansoni-infected mice, ref 4 (Wang et al.), 100 mg/kg): 67% and 67^d %; oral absorption [5]: rapid and extensive absorption; activity against cultured adult S. mansoni ([2]; 10 μM concentration): no activity
 | 50 to 100 µg/mL | CC(C)(NC(=O)Nc1ccccc1)C(=O)O [compound 3] | 
>100/>100 μg/mL | >100/>100 μg/mL | CC(C)(C(=O)O)N1CCCN(c2ccc(F)c(C(F)(F)F)c2)C1=O [compound 4] | 
25-50/25-50 μg/mL | 25-50/25-50 μg/mL | CC(C)(CC(=O)Nc1ccc(F)c(C(F)(F)F)c1)C(=O)O [compound 5] | 
50 to 100 µg/mL | 25 to 50 µg/mL | CC(C)(NC(=O)Cc1ccc(F)c(C(F)(F)F)c1)C(=O)O [compound 6] | 
>100/>100 μg/mL | >100/>100 μg/mL | O=C(O)CNC(=O)Nc1ccc(F)c(C(F)(F)F)c1 [compound 7] | 
>100/>100 μg/mL | >100/>100 μg/mL | O=C(Nc1ccc(F)c(C(F)(F)F)c1)NC1(C(=O)O)CC1 [compound 8] | 
50 to 100 µg/mL |  | O=C(Nc1ccc(F)c(C(F)(F)F)c1)NC1(C(=O)O)CCC1 [compound 9] | 
50 to 100 µg/mL |  | CC(C)(C(=O)O)n1c(=O)[nH]c2cc(C(F)(F)F)c(F)cc21 [compound 10] | 
50 to 100 µg/mL |  | CC(C)(C(=O)O)N1Cc2cc(F)c(C(F)(F)F)cc2NC1=O [compound 11] | 
50-100/50-100 μg/mL | 50-100/50-100 μg/mL | CC(C)(NC(=O)Nc1ccc(F)c(C(F)(F)F)c1)C(N)=O [compound 12] | 
3.1-6.3/3.1-6.3 μg/mL | 3.1-6.3/3.1-6.3 μg/mL | CCOC(=O)C(C)(C)NC(=O)Nc1ccc(F)c(C(F)(F)F)c1 [compound 13] | S. mansoni WBR (S. mansoni [6]): 70^f %; stability in control microsomal incubations [7]: underwent non-NADPH mediated degradation; stability in control microsomal incubations [8]: underwent non-NADPH mediated degradation
 |  | O=C(C1CCCCC1)N1CC(=O)N2CCc3ccccc3C2C1 (stereo not drawn) [praziquantel, reference compound] | single oral dose ED50 (S. mansoni [1]): 172 mg/kg
